≈ marks a conversion by molar mass, not a printed value.
Key:
[1] = Volume of distribution in Balb/c mouse at 3 mg/kg, iv by LC-MS/MS analysis; format: ADME, organism-based; parameters: dose 3 mg/kg, route intravenous; settings: in vivo
[2] = Clearance in Balb/c mouse at 3 mg/kg, iv by LC-MS/MS analysis; format: ADME, organism-based; parameters: dose 3 mg/kg, route intravenous; settings: in vivo
[3] = AUC in Balb/c mouse at 3 mg/kg, iv by LC-MS/MS analysis; format: ADME, organism-based; parameters: dose 3 mg/kg, route intravenous; settings: plasma
[4] = Half life in Balb/c mouse at 3 mg/kg, iv by LC-MS/MS analysis; format: ADME, organism-based; parameters: dose 3 mg/kg, route intravenous; settings: in vivo
Staphylococcus aureus [5] = assay: Antibacterial activity against Staphylococcus aureus ATCC 29213 by broth microdilution method; format: functional
Summary of the method: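 Broth microdilution MIC per CLSI guidelines against S. aureus ATCC 29213; MIC in µg/mL.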

Staphylococcus aureus [6] = assay: Antibacterial activity against Staphylococcus aureus harboring FtsZ G196A mutant by broth microdilution method; format: functional
Summary of the method: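 S. aureus ATCC 29213 derivative with G196A substitution in FtsZ; MIC by broth microdilution following CLSI guidelines; reported in µg/mL.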

[7] = target: T1, Cell division protein FtsZ (Staphylococcus aureus) (UniProt P0A031); assay: Inhibition of Staphylococcus aureus ATCC 29213 FtsZ-mediated cell division phenotype
T1 sequence (whole entry): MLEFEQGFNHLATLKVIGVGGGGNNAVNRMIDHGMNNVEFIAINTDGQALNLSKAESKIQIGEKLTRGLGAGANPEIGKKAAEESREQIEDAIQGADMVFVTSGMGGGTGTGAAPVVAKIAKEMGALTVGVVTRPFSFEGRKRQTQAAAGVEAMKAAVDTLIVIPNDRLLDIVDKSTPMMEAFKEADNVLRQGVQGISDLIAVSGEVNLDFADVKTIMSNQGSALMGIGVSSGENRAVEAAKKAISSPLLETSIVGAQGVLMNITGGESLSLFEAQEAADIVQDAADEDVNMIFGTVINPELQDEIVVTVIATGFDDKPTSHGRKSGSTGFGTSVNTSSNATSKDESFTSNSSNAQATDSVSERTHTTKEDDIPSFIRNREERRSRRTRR
Summary of the method: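 S. aureus ATCC 29213 cell division inhibition assay run alongside MIC testing; value is the lowest concentration at which an inhibition of cell division phenotype was seen (µg/mL).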

[8] = Half life in CD-1 mouse hepatocytes at 10 uM by LC-MS/MS analysis; format: ADME, cell-based, Hepatocyte
Summary of the method: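 Cryopreserved CD-1 mouse hepatocytes (5×10^4 cells), compound 10 μM in duplicate, 0.5% v/v DMSO final; stopped with DMSO at seven time points up to 120 min. Acetonitrile extraction, centrifugation, LC-MS of supernatant; half-life in min.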

[9] = Chemical stability of the compound in PBS buffer assessed as compound remaining at 10 uM at pH 7.4 after 24 hrs by LC-MS/MS analysis; format: physicochemical; settings: read-out: Stability
Summary of the method: (§1)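 Compound at 10 μM in PBS pH 7.4 or neat mouse plasma, 5% v/v DMSO final, incubated 24 h at 37 °C. Samples extracted with acetonitrile and centrifuged; supernatant analysed by LC-MS; reported as % remaining.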

[10] = Initial plasma concentration in Balb/c mouse at 3 mg/kg, iv by LC-MS/MS analysis; format: ADME, organism-based; parameters: dose 3 mg/kg, route intravenous
[11] = Half life in mouse microsomes at 10 uM by LC-MS/MS analysis; format: ADME, Microsome
Summary of the method: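 Mouse microsomes at 1 mg/mL protein, compound 10 μM, 0.1% v/v DMSO final; started with 1 mM NADPH, stopped with DMSO at 0, 10, 30, 60 min. Acetonitrile extraction, centrifugation, LC-MS of supernatant; half-life in min.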

[12] = Metabolic stability in mouse plasma assessed as compound remaining at 10 uM after 24 hrs by LC-MS/MS analysis; format: ADME, cell-free; settings: read-out: Stability; summary of the method: as §1
[13] = Kinetic solubility of the compound in PBS buffer at pH 7.4 after 24 hrs by turbidimetric method; format: physicochemical; settings: read-out: Kinetic_solubility
Summary of the method: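 Turbidimetric: doubling dilutions in DMSO diluted twenty-fold into PBS pH 7.4, equilibrated 24 h at room temperature, absorbance read at 620 nm. Value is highest concentration with no measurable precipitate.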

Structure (SMILES)	Vd [1] [L/kg]	clearance [2] [mL/min/kg]	AUC [3] [ng·h/mL]	half-life [4] [h]	MIC (Staphylococcus aureus [5]) [µg/mL]	MIC (Staphylococcus aureus [6]) [µg/mL]	MIC [7] [µg/mL]	half-life at 10 µM [8] [h]	remaining at 24 h, 10 µM [9] [%]	C0 [10] [ng/mL]	half-life at 10 µM [11] [h]	remaining at 24 h, 10 µM [12] [%]	solubility kinetic at 24 h [13] [µg/mL]
CCc1oc(COc2ccc(F)c(C(N)=O)c2F)nc1-c1ccc(OC)cc1	4.3	319	200	0.167	0.12 (≈ 0.309 µM)	> 64	0.12 (≈ 0.309 µM)	0.39	97	1100	1.19	100	–
CCCc1oc(COc2ccc(F)c(C(N)=O)c2F)nc1-c1ccc(Cl)cc1	5	137	400	0.417	0.03 (≈ 0.0737 µM)	–	0.015 (≈ 0.0369 µM)	0.298	98	1200	1.14	101	–
NC(=O)c1c(F)ccc(OC(CO)c2nc(-c3ccc(C(F)(F)F)cc3)c(Br)o2)c1F (racemic)	1.3	7	6700	2.12	0.25 (≈ 0.493 µM)	8 (≈ 15.8 µM)	0.5 (≈ 0.986 µM)	1.19	102	4200	> 2	100	100 (≈ 197 µM)
